Measured values from ChEMBL document CHEMBL1126774, “Synthesis and antiviral activity of novel 5-(1-azido-2-haloethyl) and 5-(1-azido-, amino-, or methoxyethyl) analogs of 2'-deoxyuridine” (J Med Chem, 1993).
pEC50, pIC50: −log10 of the molar value.

Columns and labels:
Homo sapiens [1] = species: Homo sapiens; assay: Concentration of the drug required to reduce the proliferation of human foreskin fibroblast cells; format: functional
Method in brief: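 HFF cells seeded 24 h before in MEM + 10% FBS; drugs serially diluted 1:5 in MEM + 10% FBS over 100 µg/mL to 0.03 µg/mL, 72 h at 37 °C in CO2; cells trypsinized and counted on a Coulter counter; value is concentration (µM) reducing proliferation to 50% of untreated controls.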

Homo sapiens [2] = species: Homo sapiens; assay: Concentration of the drug required to reduce the uptake of neural red stain by uninfected cell monolayers (HFF); format: functional
Method in brief: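 HFF cells plated 24 h before assay at 2.5×10^4 cells/well; drug added in 1:5 serial dilution, incubated 7 days at 37 °C in CO2; 0.01% neutral red in DPBS 1 h, washed, dye extracted with 50% EtOH/1% acetic acid, OD 550 nm; value is concentration (µM) reducing uptake to 50% of untreated uninfected controls.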

[3] = test system: Human cytomegalovirus (Human herpesvirus 5); assay: Inhibitory concentration of the drug against the cytopathic effect for AD169 strain of human cytomegalovirus (HCMV) in human HFF cells
[4] = Inhibitory concentration of the drug against the cytopathic effect for ellen strain of […] in human HFF cells; format: functional, cell-based
[5] = Inhibitory concentration of the drug against the cytopathic effect for MS strain of herpes simplex virus-2 (HSV-2) in human HFF cells; format: functional, cell-based
Method in brief: (§1)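 HFF CPE assay: low-passage cells seeded 24 h before in MEM + 10% FBS, switched to MEM + 2% FBS. Drug added in triplicate, serially diluted 1:5, plus HSV-1 or HSV-2 at 1000 PFU/well; 3 days at 37 °C in CO2. Staining with 0.1% crystal violet, read at 620 nm. Value is concentration (µM) reducing CPE by 50%.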

[6] = Inhibitory concentration of the drug against the cytopathic effect for E-377 strain of herpes simplex virus-1 (HSV-1) in human HFF cells; format: functional, cell-based; method in brief: as §1
Raji = assay: Inhibitory concentration of the drug against the antigen production against P3HR-1 strain of epstein barr virus-2 (EBV) in Raji cells; format: functional, cell-based; settings: Homo sapiens
Method in brief: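 Raji cells infected with EBV P3HR-1; drug added after adsorption (45 min, 37 °C) and washing, then 2 days in complete medium. Cells counted, smears stained with monoclonal antibodies to early antigen components and VCA plus fluorescent detection; positive cells counted. Value is concentration (µM) reducing antigen production to 50% of untreated infected controls.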

Row | Structure (SMILES) | pIC50 (Homo sapiens [1]) | pIC50 (Homo sapiens [2]) | pEC50 [3] | pEC50 [4] | pEC50 [5] | pEC50 [6] | pEC50 (Raji)
1 | Nc1nc2c(ncn2COC(CO)CO)c(=O)[nH]1 [GANCICLOVIR] | 3.77 | < 3.41 | 6.30 |  |  |  | 
2 | [N-]=[N+]=NC(CBr)c1cn([C@H]2C[C@H](O)[C@@H](CO)O2)c(=O)[nH]c1=O (stereo partly specified) | 4.04 | < 3.89 | < 3.89 | 5.40 | 5.54 | 5.19 | 5.03
3 | [N-]=[N+]=NC(CI)c1cn([C@H]2C[C@H](O)[C@@H](CO)O2)c(=O)[nH]c1=O (stereo partly specified) | 4.12 | < 3.93 | < 3.93 | 4.91 | 4.88 | 6.30 | 5.40
4 | Nc1nc2c(ncn2COCCO)c(=O)[nH]1 [ACYCLOVIR] | < 3.36 | < 3.36 |  |  | 7.05 | 7.40 | 5.54
5 | [N-]=[N+]=NC(CCl)c1cn([C@H]2C[C@H](O)[C@@H](CO)O2)c(=O)[nH]c1=O (stereo partly specified) | < 3.52 | < 3.82 | < 3.82 | 5.35 | 5.18 | 7.22 | 4.95
6 | COC(C)c1cn([C@H]2C[C@H](O)[C@@H](CO)O2)c(=O)[nH]c1=O (stereo partly specified) | 3.48 | < 3.76 | 5.23 | < 4.06 | 6.00 | 5.77 | 
7 | O=c1[nH]c(=O)n([C@H]2C[C@H](O)[C@@H](CO)O2)cc1/C=C/I | 5.36 | 4.07 | 4.61 | 8.00 | 5.66 | 7.70 | 
8 | CC(N)c1cn([C@H]2C[C@H](O)[C@@H](CO)O2)c(=O)[nH]c1=O (stereo partly specified) | < 3.60 | < 3.90 | < 3.90 | < 3.60 | < 4.00 | < 4.00 | 4.35
9 | CC(N=[N+]=[N-])c1cn([C@H]2C[C@H](O)[C@@H](CO)O2)c(=O)[nH]c1=O (stereo partly specified) | 4.09 | < 3.77 | < 3.77 | < 4.17 | < 3.77 | < 3.77 | 
10 | CCc1cn([C@H]2C[C@H](O)[C@@H](CO)O2)c(=O)[nH]c1=O [EDOXUDINE] | 3.94 | < 3.71 | 6.05 | 4.18 | 5.82 | 6.22 | 4.92
